Bioassay records as filed in PubChem BioAssay.
Apaf1 activ – activators of human Apaf-1 apoptosome, primary screen, biochemical, DEVD-Rh110 fluorescence, uHTS; Apoptotic protease-activating factor 1 (Homo sapiens), O14727; Apaf-1 apoptosome caspase-3 activation; stronger effect = lower value; activity change, negative = activation, % at 20 µM; 0.31% of 330,000 active;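 active means activity change at or below -40% at 20 µM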
Target sequence (O14727 whole entry, looked up): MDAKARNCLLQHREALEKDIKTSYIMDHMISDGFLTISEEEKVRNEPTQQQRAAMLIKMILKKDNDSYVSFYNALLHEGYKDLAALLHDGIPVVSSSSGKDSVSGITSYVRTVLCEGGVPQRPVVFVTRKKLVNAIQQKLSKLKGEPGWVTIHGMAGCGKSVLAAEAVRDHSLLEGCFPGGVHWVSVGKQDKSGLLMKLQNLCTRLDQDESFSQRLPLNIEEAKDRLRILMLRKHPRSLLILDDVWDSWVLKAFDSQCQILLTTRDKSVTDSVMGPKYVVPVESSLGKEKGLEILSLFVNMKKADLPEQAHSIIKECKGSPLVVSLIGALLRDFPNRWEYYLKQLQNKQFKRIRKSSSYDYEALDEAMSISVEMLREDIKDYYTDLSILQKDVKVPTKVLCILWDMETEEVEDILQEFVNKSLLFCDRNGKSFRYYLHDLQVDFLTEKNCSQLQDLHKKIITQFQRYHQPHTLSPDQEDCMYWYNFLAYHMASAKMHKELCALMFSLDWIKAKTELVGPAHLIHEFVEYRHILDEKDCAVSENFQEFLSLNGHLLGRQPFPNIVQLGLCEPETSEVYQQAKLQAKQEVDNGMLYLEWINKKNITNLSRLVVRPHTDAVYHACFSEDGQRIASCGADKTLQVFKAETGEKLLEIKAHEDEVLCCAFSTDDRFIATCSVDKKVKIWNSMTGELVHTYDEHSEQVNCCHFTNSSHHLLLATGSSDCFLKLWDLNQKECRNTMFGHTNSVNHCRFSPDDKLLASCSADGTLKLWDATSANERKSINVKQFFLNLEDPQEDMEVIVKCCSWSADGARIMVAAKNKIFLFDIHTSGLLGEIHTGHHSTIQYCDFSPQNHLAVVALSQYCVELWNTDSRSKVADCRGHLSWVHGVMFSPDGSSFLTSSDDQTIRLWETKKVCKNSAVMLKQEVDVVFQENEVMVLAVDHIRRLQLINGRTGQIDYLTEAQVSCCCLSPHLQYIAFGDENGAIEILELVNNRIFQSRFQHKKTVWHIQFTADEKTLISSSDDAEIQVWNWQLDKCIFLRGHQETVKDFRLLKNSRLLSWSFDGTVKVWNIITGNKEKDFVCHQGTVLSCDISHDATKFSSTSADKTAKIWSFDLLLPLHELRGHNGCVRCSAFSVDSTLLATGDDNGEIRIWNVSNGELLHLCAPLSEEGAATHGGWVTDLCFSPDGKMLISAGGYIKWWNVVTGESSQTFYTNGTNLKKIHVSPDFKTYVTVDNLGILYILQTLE
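Material: reconstituted apoptosome of Apaf-1, cytochrome c, caspase-9, procaspase-3; times: 30 min preincubation, 50 min reaction, room temperature; measured by: fluorescence, 540 nm emission, 480 nm excitation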
Rh110 act interf – Rh110 fluorescence interference by putative Apaf-1 activators, confirmation, artefact control for Apaf-1 activator project, biochemical, 20 µM | shares compounds with Apaf1 activ | quenched caspase reaction, Ex480/Em540 | fluorescence interference (activity change), % at 20 µM, hits read low | 980 tested, under 10 active | AID 504616, 2011;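 active means mean activity change at or below -40% when tested at 20 µM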
Apaf-1 act conf2 – Apaf-1 activators, single-dose retest, confirmation, biochemical, fluorescence, DEVD-Rh110, 20 µM; shares compounds with Apaf1 activ; reconstituted apoptosome caspase-3 activity; stronger effect = lower value; activity change, negative = activation, % at 20 µM; 5% of 980 active; AID 504617, 2011;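 active means mean activity change at or below -40%, meaning activation of 40% or more, at 20 µM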
Apaf1 act interf – fluorescence interference of Apaf-1 activator hits, dose response, artefact control for Apaf-1 activator project | AID 588592, 2011 | shares compounds with Apaf1 activ | 55 tested, under 10 active | fluorescence interference counterscreen, Apaf-1 activator assay | EC50, µM; call rule not given here
Of the large screens only hits and unclear results are named; the others gave an inactive call (follow-up assays come after a bar, where shown). The list is a sample of the results.

O=S(=O)(c1ccc(F)cc1)N1CCN(S(=O)(=O)c2ccc3c(c2)OCCO3)CC1	Apaf1 activ -217.4 | Rh110 act interf inactive | Apaf-1 act conf2 inactive
CCOC(=O)C1=C(C)OC2(O)c3ccccc3C(=O)C12O (stereo not drawn)	none
COc1ccc(NC(=O)CCCCCN2C(=O)c3cccc([N+](=O)[O-])c3C2=O)c(OC)c1	none
CC[C@]12c3[nH]c4ccc(Cl)cc4c3CCN1C(=O)[C@@H](CC(=O)NCC13CC4CC(CC(C4)C1)C3)C[C@@H]2C(=O)N1CCN(C(=O)c2ccco2)CC1	none
CCCCCc1cc(=O)oc2c(C(CCN3CCCC(C)C3)c3ccc(N(C)C)cc3)c(OC)cc(OC)c12 (stereo not drawn)	none
CCCCCc1cc(=O)oc2c(C(CCN3CCCC(C)C3)c3ccc(OC)cc3)c(OC)cc(OC)c12 (stereo not drawn)	none
CC(=O)Nc1ccc2c(c1)N(C(=O)CN(C)C)c1ccccc1CC2	none
CN(C)CCCN1c2ccccc2Sc2ccc(C(F)(F)F)cc21	none
Cc1nc(C(=O)NNC(=O)Nc2ccccc2)cs1	none
CCOc1cc(/C=C/c2nc3cc(C)c(C)cc3s2)ccc1OCC(=O)N1CCOCC1	none
COc1ccc(S(=O)(=O)N2CCCCCC2)cc1C(=O)N(C)CCOc1ccccc1	none
NC(=NCCc1c[nH]c2ccccc12)NS(=O)(=O)c1ccc(F)cc1	Apaf1 activ -46 | Rh110 act interf inactive | Apaf-1 act conf2 inactive
Cc1ccccc1NC(=S)N/N=C/c1ccc(O)cc1O	Apaf1 activ -43 | Rh110 act interf inactive | Apaf-1 act conf2 inactive
COc1ccc(-n2nc3c(N4CCC(C(=O)NCc5ccccc5C)CC4)nnc(C)c3c2C)cc1	none
C#CCOCCOCCOCCNc1nc(N2CCN(C(=O)CCCCCCCCCCNC(=O)[C@@H](CCC(=O)O)n3cc(CCCCCN)nn3)CC2)nc(N2CCN(C(=O)CCCCCCCCCCNC(=O)[C@H](CO)n3cc(CCCCCN)nn3)CC2)n1	none
CC1CCCN(C2=C(NS(=O)(=O)c3ccc(Br)cc3)C(=O)c3ccccc3C2=O)C1 (stereo not drawn)	none
COc1ccc(NC2=C(NCCO)C(=O)c3ccccc3C2=O)cc1	none
Cc1cccc(OCc2n(CC(=O)OC3CC(C)CCC3C(C)C)c3ccccc3[n+]2C)c1 (stereo not drawn)	none
Cc1cc2cc(CNC(=O)Nc3ccc(Cl)c(Cl)c3)ccc2n1C	none
O=C(NC1CC1)C1=C[C@H](c2ccc(C(F)(F)F)cc2)C[C@H](OCCCCO)O1	none
Cc1ccc(N2C(=O)[C@@H]3[C@H](C2=O)C2c4ccccc4C=CN2[C@@H]3C(=O)c2ccco2)c(C)c1 (stereo partly drawn)	none
O=[N+]([O-])c1cccc(C=Nc2cccc3ccccc23)c1O	none
O=C(CCc1ccccc1)Nc1ccc(NC(=O)c2ccco2)cc1	Apaf1 activ -193 | Rh110 act interf inactive | Apaf-1 act conf2 inactive
COc1ccc2c(c1OC)C(=O)OC2C1c2c(cc3c(c2OC)OCO3)CCN1C (stereo not drawn)	none
c1ccc2c(c1)CC/C2=N/Nc1nc2ccccc2[nH]1	none
CCN(CC)CCN(C(=O)c1ccc(C(C)=O)cc1)c1nc2ccc(Cl)cc2s1	Apaf1 activ -329 | Rh110 act interf inactive | Apaf-1 act conf2 inactive
Cc1onc(-c2ccccc2Cl)c1C(=O)N[C@@H]1C(=O)N2[C@@H]1SC(C)(C)[C@@H]2C(=O)O	none
Cc1cccc(CC(=O)Nc2ccon2)c1	Apaf1 activ -278 | Rh110 act interf inactive | Apaf-1 act conf2 inactive
O=C(NCc1ccc2c(c1)OCO2)c1ccc2snnc2c1	Apaf1 activ -181 | Rh110 act interf inactive | Apaf-1 act conf2 inactive
O=S1(=O)N=C(Nc2ccc(S(=O)(=O)N3CCCCC3)cc2)c2ccccc21	Apaf1 activ -44 | Rh110 act interf inactive | Apaf-1 act conf2 inactive
Cc1cc(C)n(CC(C)C(=O)O)n1 (stereo not drawn)	Apaf1 activ -165 | Rh110 act interf inactive | Apaf-1 act conf2 -104 | Apaf1 act interf inactive
O=C1Nc2ccccc2N(O)N1c1cc(-c2cccc(Cl)c2)no1	Apaf1 activ -88 | Rh110 act interf inactive | Apaf-1 act conf2 inactive
CCCNC(=O)OC[C@H]1O[C@H](CCO/N=C(\C)CCN2CCc3nc(-c4ccccc4)c(-c4ccccc4)cc3C2)C=C[C@@H]1Oc1ccc(OC)cc1	none
CC(C)CC(=O)N[C@H](C(=O)N[C@H](C(=O)N[C@@H](CC(C)C)[C@@H](O)CC(=O)N[C@@H](C)C(=O)N[C@@H](CC(C)C)[C@@H](O)CC(=O)O)C(C)C)C(C)C	Apaf1 activ -239 | Rh110 act interf -234 | Apaf-1 act conf2 inactive
Clc1ccc(-c2cn3nc4c(nc3n2)CCCC4)cc1	none
NCCc1cnc[nH]1	none
CCOC(=O)N1CCN(C2=C(NS(=O)(=O)c3ccc(NC(C)=O)cc3)C(=O)c3ccccc3C2=O)CC1	none
Cc1cc(C(=O)Nc2ccccc2N2CCCCC2)no1	Apaf1 activ -512 | Rh110 act interf inactive | Apaf-1 act conf2 inactive
Cc1ccc(OCC(=O)N/N=C\c2c(C)n(C)c3ccccc23)c([N+](=O)[O-])c1	none
Cc1ccc(SC2=C(Sc3ccc(C)cc3)C(=O)c3ccccc3C2=O)cc1	none
O=C(C[C@H]1C[C@H](C(=O)N2CCCCC2)[C@@]2(CCc3ccccc3)c3[nH]c4ccc(Cl)cc4c3CCN2C1=O)NCCCn1ccnc1	none
CCCC(=O)OC1CC(C)N(C(=O)c2ccccc2)c2ccc(C)cc21 (stereo not drawn)	Apaf1 activ -66.8 | Rh110 act interf inactive | Apaf-1 act conf2 inactive
Cc1cccc(-n2ncc3c2CCCC3NC(=O)CN2CCCC2=O)c1C (stereo not drawn)	Apaf1 activ -203 | Rh110 act interf inactive | Apaf-1 act conf2 inactive
CN1CCc2cc3c(c4c2[C@H]1[C@H](O)c1ccccc1-4)OCO3	none
CC(CNc1ccccc1O)C(=O)O (stereo not drawn)	Apaf1 activ -165 | Rh110 act interf inactive | Apaf-1 act conf2 -81 | Apaf1 act interf inactive
COc1ccc(C(=O)Nn2cnc3scc(-c4cccs4)c3c2=O)c(O)c1	Apaf1 activ -391 | Rh110 act interf inactive | Apaf-1 act conf2 inactive
COc1ccc(C(c2c(C)[nH]n(-c3ccccc3)c2=O)c2c(C)[nH]n(-c3ccccc3)c2=O)cc1OC	none
COC(=O)c1nn(-c2ccc(OC)cc2)c(=O)cc1NN	none
COC(=O)c1[nH]c(=O)c2ccccc2c1O	none
Cc1cccc(CNc2ncnc3ccc(-c4ccc5c(c4)OCCO5)cc23)c1	none
COc1ccc2c3c(cccc13)N(C)N=C2C	none
COCCCn1c(=O)c2sccc2n(Cc2ccccc2C)c1=O	none
COc1cc(/C=C/C(=O)OCC(=O)Nc2ccc(C)cc2[N+](=O)[O-])ccc1O	Apaf1 activ -94 | Rh110 act interf inactive | Apaf-1 act conf2 inactive
COC(=O)c1c(N)n(-c2ccc(NC(C)=O)cc2)c2nc3ccccc3nc12	none
CCN1CCN(CCCNC(=O)c2ccc(/C=C3/Oc4ccccc4N(Cc4cccc(C)c4)C3=O)cc2)CC1	none
NC(N)=N/N=C/c1c(Cl)cccc1Cl	none
c1csc(-c2nc3c4ccccc4c4ccccc4c3[nH]2)c1	none
COc1cc2nc(Nc3ccc(C)c(Cl)c3)nc(N)c2cc1OC	none
C#CCOCCOCCOCCNc1nc(N2CCN(C(=O)CCCCCCCCCCNC(=O)[C@H](CCCCN)n3cc(C)nn3)CC2)nc(N2CCN(C(=O)CCCCCCCCCCNC(=O)[C@H](CCCN=C(N)N)n3cc(C[C@@H](C)CC)nn3)CC2)n1	none
Cc1c(C(=O)N(C)CCOc2ccccc2)oc2c(Cl)cccc12	none
NC1=NC(c2ccc(Cl)cc2)C(C(=O)c2ccccc2)N1 (stereo not drawn)	Apaf1 activ -470 | Rh110 act interf inactive | Apaf-1 act conf2 inactive
